Results on one compound are retold here after ChEMBL document CHEMBL4251573, “Synthesis and biological evaluation of N-substituted 3-oxo-1,2,3,4-tetrahydro-quinoxaline-6-carboxylic acid derivatives as tubulin polymerization inhibitors” (Eur J Med Chem, 2018).

Activity calls are given as the source filed them. No cut-off for these calls is given here.

Assay [1] relates to HeLa. Briefly: Induction of apoptosis in human HeLa cells assessed as plasmatorrhexis at 0.10 to 0.20 uM by microscopic method. Type of assay: functional, cell-based. A digest of the protocol: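 Morphology of HeLa cells was examined by light microscopy after 24 h exposure to 0.10, 0.15 or 0.20 μM, or 0.1% DMSO, alongside the annexin V/PI experiment.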
Assay [2] has as its system HeLa. Briefly: Induction of apoptosis in human HeLa cells assessed as necrotic cells at 0.20 uM after 24 hrs by annexin V-FITC/propidium iodide staining-based flow cytometric method (reference value: 0.15%). Type of assay: functional.
The test system of assay [3] is HeLa. Briefly: Cell cycle arrest in human HeLa cells assessed as accumulation at sub G1 phase at 0.25 uM after 24 hrs by propidium iodide staining-based flow cytometric method (reference value: 7.6%). Type of assay: functional. In general terms: In flow cytometry, cells or beads pass a laser one at a time.
Assay [4] has as its system HeLa. Briefly: Cell cycle arrest in human HeLa cells assessed as accumulation at G0/G1 phase at 0.15 uM after 24 hrs by propidium iodide staining-based flow cytometric method (reference value: 62.2%). Format: functional.
Assay [5] has as its system HeLa. Briefly: Cell cycle arrest in human HeLa cells assessed as accumulation at sub G1 phase at 0.15 uM after 24 hrs by propidium iodide staining-based flow cytometric method (reference value: 7.6%). Type of assay: functional.
Assay [6] deals with HeLa. Briefly: Cell cycle arrest in human HeLa cells assessed as accumulation at S phase at 0.25 uM after 24 hrs by propidium iodide staining-based flow cytometric method (reference value: 10.3%). Type of assay: functional.
Assay [7] deals with HeLa. Briefly: Cell cycle arrest in human HeLa cells assessed as accumulation at G0/G1 phase at 0.10 uM after 24 hrs by propidium iodide staining-based flow cytometric method (reference value: 62.2%). Type of assay: functional.
The test system of assay [8] is HeLa. Briefly: Induction of apoptosis in human HeLa cells assessed as late apoptotic cells at 0.20 uM after 24 hrs by annexin V-FITC/propidium iodide staining-based flow cytometric method (reference value: 0.15%). Format: functional.
Assay [9] has as its system HeLa. Briefly: Cell cycle arrest in human HeLa cells assessed as accumulation at G0/G1 phase at 0.25 uM after 24 hrs by propidium iodide staining-based flow cytometric method (reference value: 62.2%). Type of assay: functional.
Assay [10] deals with HeLa. Briefly: Cell cycle arrest in human HeLa cells assessed as accumulation at G2/M phase at 0.15 uM after 24 hrs by propidium iodide staining-based flow cytometric method (reference value: 19.9%). Format: functional.
In assay [11] the test system is HeLa. Briefly: Cell cycle arrest in human HeLa cells assessed as accumulation at S phase at 0.15 uM after 24 hrs by propidium iodide staining-based flow cytometric method (reference value: 10.3%). Format: functional.
Assay [12] relates to HeLa. Briefly: Induction of apoptosis in human HeLa cells assessed as early apoptotic cells at 0.20 uM after 24 hrs by annexin V-FITC/propidium iodide staining-based flow cytometric method (reference value: 2.31%). Type of assay: functional.
Assay [13] relates to HeLa. Briefly: Cell cycle arrest in human HeLa cells assessed as accumulation at sub G1 phase at 0.10 uM after 24 hrs by propidium iodide staining-based flow cytometric method (reference value: 7.6%). Type of assay: functional.
In assay [14] the test system is HeLa. Briefly: Cell cycle arrest in human HeLa cells assessed as accumulation at S phase at 0.20 uM after 24 hrs by propidium iodide staining-based flow cytometric method (reference value: 10.3%). Type of assay: functional.

Regarding `COC(=O)c1ccc2c(c1)NC(=O)CN2C(=O)c1cc(OC)c(OC)c(OC)c1`, the result in the assay with HeLa [1] was Active. For the same compound, the Activity in the assay with HeLa [2] is listed as 6.36%; with HeLa [3] it was 33.1%; with HeLa [4], 30.6%; in the assay on HeLa [5] it was 31.6%; with HeLa [6], 8.3%; in the assay with HeLa [7], 55.2%. For the same compound, the Activity in the assay on HeLa [8] was 14.4%; in the assay on HeLa [9], 13.8%; with HeLa [10], 29.2%; with HeLa [11] it was 8.3%; in the assay on HeLa [12], 17.05%; with HeLa [13], 13.1%. Also, the Activity in the assay with HeLa [14] is 8%.
